The record followed here is ChEMBL document CHEMBL2384937, “Design, synthesis and biological evaluation of novel pyrimidine, 3-cyanopyridine and m-amino-N-phenylbenzamide based monocyclic EGFR tyrosine kinase inhibitors” (Bioorg Med Chem, 2013).

Test [1] deals with Receptor tyrosine-protein kinase erbB-2 (Homo sapiens, UniProt P04626). Put plainly: Inhibition of recombinant ErbB-2 (unknown origin) after 10 mins by DELFIA/time-resolved fluorometry. Put shortly: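 Compound in DMSO, diluted in 25 mM HEPES pH 7.4, preincubated 10 min at room temperature with 12.5 ng recombinant ErbB-2. Reaction buffer with 20 mM HEPES, 2 mM MnCl₂, Na₃VO₄ and 1 mM DTT; 0.1 mM ATP–50 mM MgCl₂ added for 1 h. After washes, europium-labeled anti-phosphotyrosine antibody (400 ng) 1 h; enhancement solution, time-resolved fluorescence ex 340/em 615 nm. IC50 from percent-inhibition curves.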

The target in test [2] is Epidermal growth factor receptor (Homo sapiens, UniProt P00533). Put plainly: Inhibition of recombinant EGFR (unknown origin) after 10 mins by DELFIA/time-resolved fluorometry.
In a further test the test system is HL-60. Put plainly: Cytotoxicity against human HL60 cells after 2 days by sulforhodamine B assay. To be noted: HL-60, 48 h. The format is functional, cell-based. Put shortly:
(§1)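 Cells plated at 5 × 10⁴/mL in RPMI-1640 with 5% fetal bovine serum; next day dosed at 0.5, 5, 50, 500 and 5000 ng/mL and cultured 2 days. Survival read by sulforhodamine B staining; IC50 taken from growth curves. Standard deviations below 30%.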

For a further test, the system named is A549. Put plainly: Cytotoxicity against human A549 cells after 2 days by sulforhodamine B assay. The format is functional, cell-based. To be noted: A549, 48 h. Put shortly:
as §1
On the technique in general: The SRB assay estimates cell density from bound dye.

By IC50 is commonly meant the midpoint of a concentration-inhibition curve.

Chain of Epidermal growth factor receptor (P00533 whole entry): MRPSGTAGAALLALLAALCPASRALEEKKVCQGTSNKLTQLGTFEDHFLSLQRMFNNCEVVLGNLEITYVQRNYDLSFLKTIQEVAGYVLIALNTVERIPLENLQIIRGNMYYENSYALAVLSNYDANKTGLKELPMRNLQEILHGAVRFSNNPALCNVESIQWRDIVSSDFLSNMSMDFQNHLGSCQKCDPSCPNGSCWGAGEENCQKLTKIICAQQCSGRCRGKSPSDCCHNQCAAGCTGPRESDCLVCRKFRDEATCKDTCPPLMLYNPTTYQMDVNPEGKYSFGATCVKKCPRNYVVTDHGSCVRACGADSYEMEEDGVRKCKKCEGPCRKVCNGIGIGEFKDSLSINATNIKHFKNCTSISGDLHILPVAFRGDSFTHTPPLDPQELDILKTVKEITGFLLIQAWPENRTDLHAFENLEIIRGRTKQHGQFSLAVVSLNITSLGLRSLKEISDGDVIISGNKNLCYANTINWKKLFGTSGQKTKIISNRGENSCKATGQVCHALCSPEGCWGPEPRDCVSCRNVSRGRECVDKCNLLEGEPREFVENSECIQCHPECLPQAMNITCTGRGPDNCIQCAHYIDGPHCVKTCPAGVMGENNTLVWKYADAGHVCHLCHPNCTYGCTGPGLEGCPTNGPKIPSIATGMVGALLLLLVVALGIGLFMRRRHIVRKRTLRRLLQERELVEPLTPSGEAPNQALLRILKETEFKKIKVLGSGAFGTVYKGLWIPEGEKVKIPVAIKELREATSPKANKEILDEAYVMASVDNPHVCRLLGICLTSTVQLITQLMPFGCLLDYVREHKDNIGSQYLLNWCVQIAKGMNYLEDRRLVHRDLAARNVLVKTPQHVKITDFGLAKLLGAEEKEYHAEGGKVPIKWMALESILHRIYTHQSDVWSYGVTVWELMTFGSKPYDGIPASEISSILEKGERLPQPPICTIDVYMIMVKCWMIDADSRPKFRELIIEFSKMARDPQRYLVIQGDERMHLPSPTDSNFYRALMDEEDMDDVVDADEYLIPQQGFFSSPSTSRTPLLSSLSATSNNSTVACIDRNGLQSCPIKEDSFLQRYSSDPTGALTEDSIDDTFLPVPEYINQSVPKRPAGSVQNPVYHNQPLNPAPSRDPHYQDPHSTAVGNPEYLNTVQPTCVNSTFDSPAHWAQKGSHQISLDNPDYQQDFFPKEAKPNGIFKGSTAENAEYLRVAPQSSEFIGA
Chain of Receptor tyrosine-protein kinase erbB-2 (P04626 whole entry): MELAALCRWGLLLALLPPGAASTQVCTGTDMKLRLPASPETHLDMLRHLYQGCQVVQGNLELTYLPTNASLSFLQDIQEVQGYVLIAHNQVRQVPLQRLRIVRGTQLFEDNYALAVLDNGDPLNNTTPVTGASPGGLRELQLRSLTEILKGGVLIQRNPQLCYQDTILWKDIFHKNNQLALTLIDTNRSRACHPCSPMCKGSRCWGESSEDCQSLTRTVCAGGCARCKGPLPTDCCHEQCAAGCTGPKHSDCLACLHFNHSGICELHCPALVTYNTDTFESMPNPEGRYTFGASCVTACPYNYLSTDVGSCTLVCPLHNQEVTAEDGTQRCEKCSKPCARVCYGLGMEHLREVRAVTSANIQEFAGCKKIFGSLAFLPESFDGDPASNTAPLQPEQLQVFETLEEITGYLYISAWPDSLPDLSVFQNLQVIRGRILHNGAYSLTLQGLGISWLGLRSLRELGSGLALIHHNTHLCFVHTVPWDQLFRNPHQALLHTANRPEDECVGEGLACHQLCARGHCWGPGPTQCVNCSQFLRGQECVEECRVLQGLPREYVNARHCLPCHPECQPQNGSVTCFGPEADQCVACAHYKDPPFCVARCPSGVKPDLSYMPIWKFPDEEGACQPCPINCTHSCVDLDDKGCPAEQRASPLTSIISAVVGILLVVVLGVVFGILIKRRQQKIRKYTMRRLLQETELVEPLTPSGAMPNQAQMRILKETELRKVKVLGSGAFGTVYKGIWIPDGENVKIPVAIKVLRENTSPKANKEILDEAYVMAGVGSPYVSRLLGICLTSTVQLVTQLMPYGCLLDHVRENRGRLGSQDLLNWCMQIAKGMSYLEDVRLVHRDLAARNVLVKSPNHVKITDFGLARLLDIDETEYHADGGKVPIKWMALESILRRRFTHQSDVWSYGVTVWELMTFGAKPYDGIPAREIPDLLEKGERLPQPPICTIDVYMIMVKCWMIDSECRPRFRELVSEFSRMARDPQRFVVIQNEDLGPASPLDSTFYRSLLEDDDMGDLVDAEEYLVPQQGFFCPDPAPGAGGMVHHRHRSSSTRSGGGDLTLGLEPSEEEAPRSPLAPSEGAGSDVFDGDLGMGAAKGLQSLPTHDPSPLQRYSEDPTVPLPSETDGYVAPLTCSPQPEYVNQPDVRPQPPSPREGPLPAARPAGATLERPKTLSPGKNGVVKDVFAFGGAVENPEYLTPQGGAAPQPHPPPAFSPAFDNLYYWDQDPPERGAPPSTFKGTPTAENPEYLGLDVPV

As to `Cc1ncnc(Nc2ccc(OCc3cccc(F)c3)c(Cl)c2)c1/C=C/c1ccc(CNCCS(C)(=O)=O)o1`, the IC50 in test [1] is over 10 µM; in test [2], 0.46 µM.

In the case of `Cc1ncnc(Nc2ccc(OCc3cccc(F)c3)c(Cl)c2)c1C#Cc1ccc(CNCCS(C)(=O)=O)o1`, the 50% inhibitory concentration (IC50) in test [1] is over 10 µM; in test [2] it was 0.045 µM.

With `Cc1ncnc(Oc2ccc(OCc3ccccn3)c(Cl)c2)c1C#Cc1ccc(CNCCS(C)(=O)=O)o1`, the IC50 in test [2] is over 5 µM.

With `Cc1ncc(C#N)c(Nc2ccc(OCc3ccccn3)c(Cl)c2)c1/C=C/c1cccc(NC(=O)/C=C/CN(C)C)c1`, the results for the IC50 in test [1] and in test [2] were over 10 µM and over 5 µM, respectively.

With `Cc1ncc(C#N)c(Nc2ccc(OCc3ccccn3)c(Cl)c2)c1/C=C/c1ccc(CNCCS(C)(=O)=O)o1`, the IC50 in test [1] is over 10 µM; in test [2] it was over 5 µM.

Turning to `Cc1ncc(C#N)c(Nc2ccc(OCc3ccccn3)c(Cl)c2)c1C#Cc1ccc(CNCCS(C)(=O)=O)o1`, in test [2], the IC50 worked out at 1.5 µM.

In the case of `Cc1ncc(C#N)c(Oc2ccc(OCc3ccccn3)c(Cl)c2)c1C#Cc1ccc(CNCCS(C)(=O)=O)o1`, the IC50 in test [2] was over 5 µM.

On to `CN(C)C/C=C/C(=O)Nc1ccc(-c2cncc(C#N)c2Nc2ccc(OCc3ccccn3)c(Cl)c2)cc1`, for which the IC50 with HL-60 is over 10 µM; in the test with A549, over 10 µM; in test [2], over 5 µM.

`CN1CCN(Cc2ccc(C(=O)Nc3ccc(-c4cncc(C#N)c4Nc4ccc(OCc5ccccn5)c(Cl)c4)cc3)cc2)CC1`: the IC50 is 6 µM in the test with HL-60, over 10 µM with A549 and 2.3 µM in test [2].

As to `CN(C)C/C=C/C(=O)Nc1ccc(-c2cncc(C#N)c2Nc2ccc(OCc3cccc(F)c3)c(Cl)c2)cc1`, the IC50 in the test on HL-60 is over 10 µM; in the test on A549, 7 µM; in test [2], 0.66 µM.

With `CN1CCN(Cc2ccc(C(=O)Nc3ccc(-c4cncc(C#N)c4Nc4ccc(OCc5cccc(F)c5)c(Cl)c4)cc3)cc2)CC1`, the half-maximal inhibitory concentration (IC50) in the test with HL-60 worked out at 1.8 µM; in the test with A549, 6 µM; in test [2], 2.5 µM.

For `CN(C)C/C=C/C(=O)Nc1ccc(-c2cncc(C#N)c2Nc2ccc(F)c(Cl)c2)cc1`, the IC50 with HL-60 is 6 µM; in the test with A549, over 10 µM; in test [2], 3.5 µM.

For the molecule `CN1CCN(Cc2ccc(C(=O)Nc3ccc(-c4cncc(C#N)c4Nc4ccc(F)c(Cl)c4)cc3)cc2)CC1`, the IC50 in the test on HL-60 was 5 µM; in the test on A549, over 10 µM; in test [2], 3 µM.

As to `CC(=O)c1ccc(Nc2c(C#N)cncc2-c2ccc(NC(=O)/C=C/CN(C)C)cc2)cc1`, the figures for the IC50 (in the test on HL-60; in the test on A549; in test [2]) were over 10 µM, over 10 µM and over 5 µM, respectively.

For `CC(=O)c1ccc(Nc2c(C#N)cncc2-c2ccc(NC(=O)c3ccc(CN4CCN(C)CC4)cc3)cc2)cc1`, the values for the IC50 (in the test with HL-60; with A549; in test [2]) were 5 µM, over 10 µM and over 5 µM, respectively.

Take `CCOc1cc([N+](=O)[O-])c(C(=O)Nc2ccc(OCc3ccccn3)c(Cl)c2)cc1NC(=O)/C=C/CN(C)C`: the IC50 is 4 µM in the test on HL-60, 2.5 µM in the test on A549 and 0.85 µM in test [2].

For `CCOc1cc(N)c(C(=O)Nc2ccc(OCc3ccccn3)c(Cl)c2)cc1NC(=O)/C=C/CN(C)C`, the IC50 in the test on HL-60 was over 10 µM; in the test with A549, over 10 µM; in test [2] it was 0.8 µM.

Take `CCOc1cc([N+](=O)[O-])c(C(=O)Nc2ccc(OCc3ccccn3)c(Cl)c2)cc1NC(=O)c1ccc(CN2CCN(C)CC2)cc1`: the IC50 in the test on HL-60 is 5 µM; in the test with A549 it was 3.5 µM.

Consider `CCOc1cc(N)c(C(=O)Nc2ccc(OCc3ccccn3)c(Cl)c2)cc1NC(=O)c1ccc(CN2CCN(C)CC2)cc1`, for which the IC50 with HL-60 came out at 8 µM; in the test with A549, 6 µM; in test [2], 1 µM.

For the molecule `CCOc1cc([N+](=O)[O-])c(C(=O)Nc2ccc(OCc3cccc(F)c3)c(Cl)c2)cc1NC(=O)/C=C/CN(C)C`, the results for the IC50 (in the test on HL-60; with A549; in test [2]) were 4 µM, 3.5 µM and 2 µM, respectively.

Take `CCOc1cc(N)c(C(=O)Nc2ccc(OCc3cccc(F)c3)c(Cl)c2)cc1NC(=O)/C=C/CN(C)C`: the values for the IC50 (in the test on HL-60; in the test with A549; in test [2]) were 6 µM, 5.5 µM and 1.5 µM, respectively.

For the molecule `CCOc1cc([N+](=O)[O-])c(C(=O)Nc2ccc(OCc3cccc(F)c3)c(Cl)c2)cc1NC(=O)c1ccc(CN2CCN(C)CC2)cc1`, the 50% inhibitory concentration (IC50) in the test on HL-60 came to 4.5 µM; with A549 it was 6 µM; in test [2] it was 5.5 µM.

As for `CCOc1cc(N)c(C(=O)Nc2ccc(OCc3cccc(F)c3)c(Cl)c2)cc1NC(=O)c1ccc(CN2CCN(C)CC2)cc1`, the IC50 in the test on HL-60 worked out at 7 µM; in the test with A549 it was 6 µM; in test [2], 5 µM.

Regarding `CCOc1cc([N+](=O)[O-])c(C(=O)Nc2ccc(F)c(Cl)c2)cc1NC(=O)/C=C/CN(C)C`, the IC50 in the test on HL-60 was 6 µM; in the test with A549, over 10 µM; in test [2], 6 µM.

For the molecule `CCOc1cc(N)c(C(=O)Nc2ccc(F)c(Cl)c2)cc1NC(=O)/C=C/CN(C)C`, the IC50 was over 10 µM in the test on HL-60, over 10 µM in the test with A549 and 4.5 µM in test [2].

As to `CCOc1cc([N+](=O)[O-])c(C(=O)Nc2ccc(F)c(Cl)c2)cc1NC(=O)c1ccc(CN2CCN(C)CC2)cc1`, the IC50 in the test with HL-60 was 5.5 µM; with A549 it was 6 µM; in test [2], 5 µM.

As for `CCOc1cc(N)c(C(=O)Nc2ccc(F)c(Cl)c2)cc1NC(=O)c1ccc(CN2CCN(C)CC2)cc1`, the half-maximal inhibitory concentration (IC50) in the test on HL-60 is over 10 µM; in the test with A549, over 10 µM; in test [2], 0.8 µM.

For the molecule `CCOc1ccc(C(=O)Nc2ccc(OCc3ccccn3)c(Cl)c2)cc1NC(=O)/C=C/CN(C)C`, the IC50 is over 10 µM in the test with HL-60, over 10 µM with A549 and 1.2 µM in test [2].

Turning to `CCOc1ccc(C(=O)Nc2ccc(OCc3ccccn3)c(Cl)c2)cc1NC(=O)c1ccc(CN2CCN(C)CC2)cc1`, the IC50 with HL-60 was over 10 µM; in the test on A549, 6 µM; in test [2], 3.5 µM.

Consider `CCOc1ccc(C(=O)Nc2nccc(-c3cccnc3)n2)cc1NC(=O)/C=C/CN(C)C`, for which the results for the IC50 (in the test on HL-60; in the test with A549; in test [2]) were over 10 µM, over 10 µM and 6 µM, respectively.

For the molecule `CCOc1ccc(C(=O)Nc2nccc(-c3cccnc3)n2)cc1NC(=O)c1ccc(CN2CCN(C)CC2)cc1`, the IC50 in the test with HL-60 and in the test with A549 was over 10 µM throughout.

`Cc1ccc(NC(=O)/C=C/CN(C)C)cc1C(=O)Nc1ccc(OCc2cccc(F)c2)c(Cl)c1`: the figures for the IC50 (with HL-60; in the test on A549; in test [2]) were 5.5 µM, 7 µM and 0.45 µM, respectively.

As for `Cc1ccc(NC(=O)c2ccc(CN3CCN(C)CC3)cc2)cc1C(=O)Nc1ccc(OCc2cccc(F)c2)c(Cl)c1`, the IC50 was determined as 6 µM with HL-60, 5.5 µM with A549 and 0.6 µM in test [2].

As to `Cc1ccc(NC(=O)/C=C/CN(C)C)cc1C(=O)Nc1nccc(-c2cccnc2)n1`, the figures for the IC50 (in the test on A549; in test [2]) were over 10 µM and 5 µM, respectively.

In the case of `Cc1ccc(NC(=O)c2ccc(CN3CCN(C)CC3)cc2)cc1C(=O)Nc1nccc(-c2cccc(F)c2)n1`, the IC50 with A549 is over 10 µM; in test [2] it was 6 µM.

For the molecule `Cc1ncnc(Nc2ccc(OCc3cccc(F)c3)c(Cl)c2)c1/C=C/c1cccc(NC(=O)/C=C/CN(C)C)c1`, the 50% inhibitory concentration (IC50) in test [1] was over 10 µM; in test [2], over 5 µM.
